Experimental findings from ChEMBL document CHEMBL1140161, “Structure-activity relationships in 1,4-benzodioxan-related compounds. 9. From 1,4-benzodioxane to 1,4-dioxane ring as a promising template of novel alpha1D-adrenoreceptor antagonists, 5-HT1A full agonists, and cytotoxic agents” (J Med Chem, 2008) are described below.

Experiment [1] addresses T1, Alpha-1D adrenergic receptor (Homo sapiens, UniProt P25100).
T1 sequence (P25100 whole entry): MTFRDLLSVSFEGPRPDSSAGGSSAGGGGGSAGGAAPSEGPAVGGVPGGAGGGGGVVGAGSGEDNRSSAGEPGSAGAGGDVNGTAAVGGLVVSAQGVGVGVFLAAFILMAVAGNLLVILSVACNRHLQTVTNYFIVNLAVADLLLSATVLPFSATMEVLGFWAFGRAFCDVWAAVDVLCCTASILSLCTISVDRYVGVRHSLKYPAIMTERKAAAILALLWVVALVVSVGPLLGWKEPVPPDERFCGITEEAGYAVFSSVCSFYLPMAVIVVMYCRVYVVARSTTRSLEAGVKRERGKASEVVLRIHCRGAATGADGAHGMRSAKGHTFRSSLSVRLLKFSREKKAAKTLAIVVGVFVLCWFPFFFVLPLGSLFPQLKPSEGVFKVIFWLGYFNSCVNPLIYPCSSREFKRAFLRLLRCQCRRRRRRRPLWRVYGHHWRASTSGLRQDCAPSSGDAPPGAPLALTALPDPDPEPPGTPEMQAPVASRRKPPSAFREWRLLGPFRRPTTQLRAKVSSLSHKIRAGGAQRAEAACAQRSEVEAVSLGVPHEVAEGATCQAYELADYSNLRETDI
In words: Displacement of [3H]prazosin from human cloned alpha1D adrenoceptor expressed in CHO cells. The experiment is classed as cell-based. The procedure, abridged: (§1)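 [3H]prazosin binding to cloned human α1-adrenoceptor subtypes expressed in CHO cell membranes. Affinity reported as pKi for each subtype.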

The test system of a further experiment is PC-3. Nature of the experiment: Cytotoxicity against human PC3 cells after 48 hrs by SRB assay. The experiment is classed as functional. The settings on record: PC-3, 48 h; for CC50: read-out: LC50 (the source's name). In short, it runs like this: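 PC-3 human prostate cancer cells. Growth measured by sulforhodamine B staining following the NCI protocol. […] Values are means of quadruplicate determinations ± standard error (n = 5).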
In general terms: The SRB assay estimates cell density from bound dye.

Experiment [2] deals with T2, Alpha-1A adrenergic receptor (Rattus norvegicus) (UniProt P43140).
T2 sequence (whole entry): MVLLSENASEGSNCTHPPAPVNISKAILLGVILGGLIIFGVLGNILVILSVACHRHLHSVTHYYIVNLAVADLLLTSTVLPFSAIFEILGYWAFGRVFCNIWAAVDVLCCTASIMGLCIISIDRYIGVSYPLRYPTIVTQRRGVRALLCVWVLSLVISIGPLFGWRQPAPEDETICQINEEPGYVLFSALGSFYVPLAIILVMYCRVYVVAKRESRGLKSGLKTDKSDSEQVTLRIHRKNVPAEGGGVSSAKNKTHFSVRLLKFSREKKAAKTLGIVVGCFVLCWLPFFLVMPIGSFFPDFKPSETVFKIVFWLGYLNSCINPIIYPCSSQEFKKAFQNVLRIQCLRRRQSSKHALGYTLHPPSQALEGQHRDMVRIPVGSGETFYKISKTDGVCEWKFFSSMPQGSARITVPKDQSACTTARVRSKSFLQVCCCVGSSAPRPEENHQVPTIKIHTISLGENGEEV
In words: Antagonist activity at alpha1A adrenoceptor in Wistar rat prostatic vas deferens assessed as inhibition of (-)-noradrenaline-induced contraction after 30 mins. The experiment is classed as functional, tissue-based.

Experiment [3] has as its target T3, Alpha-1A adrenergic receptor (Homo sapiens, UniProt P35348).
T3 sequence (P35348 whole entry): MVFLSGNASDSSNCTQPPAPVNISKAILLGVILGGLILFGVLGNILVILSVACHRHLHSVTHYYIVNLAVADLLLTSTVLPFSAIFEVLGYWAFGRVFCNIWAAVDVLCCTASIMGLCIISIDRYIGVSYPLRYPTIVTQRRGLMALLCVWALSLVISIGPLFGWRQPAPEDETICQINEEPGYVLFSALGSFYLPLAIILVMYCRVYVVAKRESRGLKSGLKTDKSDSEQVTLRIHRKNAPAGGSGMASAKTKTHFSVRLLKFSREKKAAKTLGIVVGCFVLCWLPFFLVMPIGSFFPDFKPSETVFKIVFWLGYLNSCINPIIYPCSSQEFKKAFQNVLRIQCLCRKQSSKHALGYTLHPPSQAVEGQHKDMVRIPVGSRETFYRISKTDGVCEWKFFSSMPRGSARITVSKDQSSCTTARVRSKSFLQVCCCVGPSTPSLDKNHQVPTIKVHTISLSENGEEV
In words: Displacement of [3H]prazosin from human cloned alpha1A adrenoceptor expressed in CHO cells. The format is cell-based. In short, it runs like this:
as §1

The target in experiment [4] is T4, Alpha-1D adrenergic receptor (Rattus norvegicus) (UniProt P23944).
T4 sequence (whole entry): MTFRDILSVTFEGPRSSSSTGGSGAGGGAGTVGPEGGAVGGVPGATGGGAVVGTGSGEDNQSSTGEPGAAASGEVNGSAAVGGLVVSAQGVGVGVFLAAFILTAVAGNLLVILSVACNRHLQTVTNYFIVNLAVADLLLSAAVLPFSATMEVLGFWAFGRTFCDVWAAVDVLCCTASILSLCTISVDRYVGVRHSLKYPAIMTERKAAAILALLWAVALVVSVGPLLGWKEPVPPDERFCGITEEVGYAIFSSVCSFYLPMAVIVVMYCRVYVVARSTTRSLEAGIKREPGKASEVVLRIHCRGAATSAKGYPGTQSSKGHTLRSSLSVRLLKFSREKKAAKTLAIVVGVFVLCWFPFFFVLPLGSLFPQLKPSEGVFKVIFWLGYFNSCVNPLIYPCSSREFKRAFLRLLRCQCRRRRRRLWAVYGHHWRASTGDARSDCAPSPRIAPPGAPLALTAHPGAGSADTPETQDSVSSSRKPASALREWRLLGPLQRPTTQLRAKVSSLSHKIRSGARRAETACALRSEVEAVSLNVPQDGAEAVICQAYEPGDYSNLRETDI
Nature of the experiment: Antagonist activity at Alpha-1D adrenoceptor in Wistar rat thoracic aorta assessed as inhibition of (-)-noradrenaline-induced contraction after 30 mins. The format is functional, tissue-based.

The target of experiment [5] is T5, Alpha-1B adrenergic receptor (Rattus norvegicus) (UniProt P15823).
T5 sequence (whole entry): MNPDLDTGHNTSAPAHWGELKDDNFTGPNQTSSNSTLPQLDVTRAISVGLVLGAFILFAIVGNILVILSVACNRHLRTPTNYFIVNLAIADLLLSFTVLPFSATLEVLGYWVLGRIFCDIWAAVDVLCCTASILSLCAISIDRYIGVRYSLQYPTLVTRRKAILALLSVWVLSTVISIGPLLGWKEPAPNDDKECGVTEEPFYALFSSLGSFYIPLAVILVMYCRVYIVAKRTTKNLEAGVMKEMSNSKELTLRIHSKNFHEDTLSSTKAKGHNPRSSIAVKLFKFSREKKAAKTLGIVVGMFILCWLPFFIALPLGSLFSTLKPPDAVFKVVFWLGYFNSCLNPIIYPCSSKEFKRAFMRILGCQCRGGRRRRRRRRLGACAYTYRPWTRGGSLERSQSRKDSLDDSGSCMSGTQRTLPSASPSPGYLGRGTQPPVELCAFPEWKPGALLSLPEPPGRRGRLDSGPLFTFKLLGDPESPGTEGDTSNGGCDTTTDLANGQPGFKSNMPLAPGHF
In words: Antagonist activity at alpha1B adrenoceptor in Wistar rat spleen assessed as inhibition of (-)-phenylephrine-induced contraction after 30 mins. The format is functional, tissue-based.

The structures appear in SMILES notation.

On to `c1ccc(OCCNC[C@@H]2COC[C@@H](c3ccccc3)O2)cc1` (relative stereo), for which the Ki in experiment [1] was 0.155 µM; in experiment [3], 0.407 µM. Moreover, it took 158 µM to inhibit growth in the experiment with PC-3 by half (GI50). Also, the TGI in the experiment on PC-3 stood at 223 µM. Further, the CC50 in the experiment with PC-3 was more than 300 µM. The figures for the negative logarithm of the Kb (pKb) in experiment [2], in experiment [4] and in experiment [5] were 7.21, 6.38 and 6.88, respectively.

As for `COc1ccccc1OCCNC[C@@H]1COC(c2ccccc2)(c2ccccc2)CO1`, the figures for the Ki in experiment [1] and in experiment [3] were 0.102 µM and 0.0741 µM, respectively. This compound displayed a GI50 in the experiment with PC-3 of 7.8 µM. In addition, in the experiment with PC-3, net growth stopped (TGI) at 16.1 µM. Also, the CC50 in the experiment on PC-3 amounted to 35.8 µM. In addition, the results for the negative-log Kb (pKb) in experiment [2], in experiment [4] and in experiment [5] were 6.37, 7.71 and 6.81, respectively.

In the case of `c1ccc(OCCNC[C@@H]2COC(c3ccccc3)(c3ccccc3)CO2)cc1`, the figures for the Ki in experiment [1] and in experiment [3] were 0.126 µM and 0.224 µM, respectively. Further, in the experiment on PC-3, the GI50 was 9.9 µM. In addition, the TGI in the experiment on PC-3 worked out at 19.4 µM. Further, the CC50 with PC-3 came to 45.2 µM. Also, the pKb amounted to 6.15 in experiment [2], 7.19 in experiment [4] and 6.28 in experiment [5].

Turning to `COc1ccccc1OCCNC[C@@H]1COCC(c2ccccc2)(c2ccccc2)O1`, the figures for the Ki in experiment [1] and in experiment [3] were 0.00115 µM and 0.0275 µM, respectively. In addition, it took 6.3 µM to inhibit growth in the experiment on PC-3 by half (GI50). Total growth inhibition in the experiment with PC-3 (TGI) required 15.4 µM. For the same compound, in the experiment on PC-3, the CC50 was 35.1 µM. For the same compound, the figures for the pKb in experiment [2], in experiment [4] and in experiment [5] were 6.65, 8.32 and 6.86, respectively.

A word on the Ki: it is the equilibrium dissociation constant of an inhibitor or competing ligand from its target. Broadly, the GI50 is the concentration at which growth is held to half of that of the control. Higher therefore signals lower sensitivity of the cells. Usually TGI stands for the concentration giving total growth inhibition. High values mean lower sensitivity of the cells, low ones greater sensitivity of the cells. Broadly, the pKb is −log10 of the Kb, conventionally taken in molar units.
